# Screening results (PubChem BioAssay)
# An excerpt weighted towards active compounds, which were near 4.3% of everything screened.
# OX1R antag-1: OX1R (human) antagonism. OX1R-expressing cells, FRET antagonist read-out. inhibition, % at 6.6 µM. 330,000 tested, 1.8% active. AID 485270; in the data active = inhibition mostly above about 38%, no sharp cut-off; inactive = mostly below about 40%;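 also: 0% = agonist challenge alone and 100% = reference antagonist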
# Target sequence (O43613 whole entry, looked up): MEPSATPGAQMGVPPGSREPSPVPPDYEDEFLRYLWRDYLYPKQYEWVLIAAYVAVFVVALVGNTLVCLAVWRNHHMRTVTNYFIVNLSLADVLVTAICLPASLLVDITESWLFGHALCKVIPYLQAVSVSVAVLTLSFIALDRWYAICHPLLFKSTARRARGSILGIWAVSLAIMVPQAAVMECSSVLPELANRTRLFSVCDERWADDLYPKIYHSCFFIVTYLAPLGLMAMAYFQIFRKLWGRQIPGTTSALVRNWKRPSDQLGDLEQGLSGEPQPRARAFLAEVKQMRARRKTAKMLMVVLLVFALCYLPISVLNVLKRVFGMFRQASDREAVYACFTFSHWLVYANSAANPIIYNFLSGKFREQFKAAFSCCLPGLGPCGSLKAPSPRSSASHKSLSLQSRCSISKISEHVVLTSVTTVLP
# CHO parental Ca: counter-screen: ATP calcium response change in parental CHO cells; parental CHO-K1, ATP-induced calcium, Fluo-8 fluorescence; inhibition, % at 5.6 µM; 330,000 tested, 0.63% active; AID 463079;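 active = inhibition above that plate's mean sample inhibition plus 3 SD, cut at about 26% in these data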;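 also: 0% = ATP-challenged DMSO wells and 100% = DMSO wells without ATP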
#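 Material: Parental CHO cells | Reagent: ATP | Compound dosing: Single nominal dose of 5.6 µM per compound | Detection: Intracellular calcium via Fluo-8 no-wash fluorescent dye | Read-out: % inhibition of ATP-induced calcium mobilization | Benchmarks: Low control ATP plus DMSO, high control DMSO only | Replicates: Singlicate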
# TAAR1 antagonist: human TAAR1 antagonism. Q96RJ0. CHO RD-HGA16 TAAR1, Fluo-8 calcium fluorescence, antagonist. inhibition, % at 3 µM. 360,000 tested, 1.5% active. AID 624466;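 active = inhibition above a per-plate cutoff, the mean inhibition of test compounds on that plate plus 3 SD, cut at about 49% in these data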;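 also: 0% = DMSO plus EC80 beta-PEA response and 100% = DMSO alone without agonist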
#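 Test system: CHO RD-HGA16 cells bearing hTAAR1 | Reagent: β-PEA, EC80 | Compound dosing: 3 µM, single point | Schedule: Dye loading 75 min at 37 °C, then 30 min room temperature | Signal: Calcium fluorescence with Fluo-8 | Evaluation: Percent inhibition of PEA-evoked calcium signal, max/basal emission ratio | Control set: DMSO-only wells and EC80 β-PEA-stimulated wells | Repeats: Singlicate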
# TAAR1 ag: human TAAR1 agonism; activation, % at 3 µM; AID 624467; CHO RD-HGA16 TAAR1, Fluo-8 calcium fluorescence; vehicle wells 0%, saturating PEA agonist 100%; 360,000 tested, 0.99% active; Q96RJ0;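 active = activation above the mean activation of all test compounds in the run plus 3 SD, cut at about 38% in these data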
#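 Benchmarks: low control DMSO, high control PEA (EC100); System: CHO RD-HGA16 cells carrying human TAAR1 plus Gα16; Detection: Fluo-8 fluorescence, 5 s baseline then 140 s kinetic read; Schedule: 17-24 h plating, Fluo-8 75 min 37 °C, 30 min RT; Read-out basis: % activation from peak over basal fluorescence ratio, DMSO-to-PEA scaled.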
# OX1R antag-2: antagonists of human orexin 1 receptor. O43613. CHO/OX1R cells, Fluo-8 calcium fluorescence, orexin A. inhibition, % at 5 µM. 330,000 tested, 0.43% active. AID 434989;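 active = inhibition above its plate's threshold, mean inhibition of all tested compounds on the plate plus 3 SD, cut at about 37% in these data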;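 also: 0% = orexin A challenge wells and 100% = SB-334867-A antagonist wells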
# GalR3 antagonist: human GalR3 antagonism; HEK293 GalR3-CNG cAMP membrane potential fluorescence; galR3 body fused to GalR1 C-terminus; O60755; inhibition, % at 3 µM; 360,000 tested, 0.44% active;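 active = inhibition above the screen-wide average plus 3 SD, cut at about 13% in these data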;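 also: forskolin and galanin both at EC90 stimulate the cells; cAMP rise reported by CNG channel membrane potential dye signal; 0% = forskolin plus galanin with DMSO and 100% = forskolin alone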
# Target sequence (O60755 1-299 limits assumed): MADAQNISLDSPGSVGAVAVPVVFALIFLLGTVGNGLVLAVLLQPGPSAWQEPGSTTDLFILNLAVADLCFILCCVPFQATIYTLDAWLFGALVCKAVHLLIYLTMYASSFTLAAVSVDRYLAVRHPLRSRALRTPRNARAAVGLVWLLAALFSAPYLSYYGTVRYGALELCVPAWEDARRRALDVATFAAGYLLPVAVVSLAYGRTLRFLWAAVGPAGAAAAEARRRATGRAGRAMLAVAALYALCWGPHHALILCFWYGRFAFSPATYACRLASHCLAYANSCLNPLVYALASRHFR
# Active calls of the source: *; · = no result given.
SMILES,OX1R antag-1,CHO parental Ca,TAAR1 antagonist,TAAR1 ag,OX1R antag-2,GalR3 antagonist
Cc1csc(=O)n1CC(=O)OCC(=O)c1c(N)n(CC(C)C)c(=O)n(C)c1=O,10.4,-3.8,8.5,2.7,-14.5,-0.7
C#C[C@]1(O)CC[C@H]2[C@@H]3CCC4=CC(=O)CC[C@@H]4[C@H]3CC[C@@]21C,9.1,-15.7,16.2,8.1,-11.9,·
Cc1c(C(=O)Nc2ccccn2)oc2ccccc12,52.3*,-7.2,-2.6,-0.3,1.8,-10.0
Cc1ccc(OCC(=O)Nc2ccc(N3CCN(C(=O)c4ccco4)CC3)cc2)cc1C,10.8,4.5,39.5,9.4,-8.7,-3.0
C#C[C@]1(O)CC[C@H]2[C@@H]3CCC4=Cc5oncc5C[C@]4(C)[C@H]3CC[C@@]21C,11.4,30.6,71.1*,38.3*,-26.7,-0.9
CN(C)S(=O)(=O)c1ccc(Cl)c(NC(=O)CN2CCCCCC2)c1,17.4,7.0,-6.9,4.1,-26.5,-3.1
CS(=O)(=O)c1ccccc1-c1nnc(NC(=O)c2ccco2)o1,14.4,-1.6,-17.9,-0.1,-5.2,5.5
O=C1Nc2ccccc2CN2C(=O)c3cc(Cl)ccc3NC(=O)C12 (stereo not drawn),·,·,-2.9,4.0,·,-4.4
O=C(/C=C/c1cccc(C(F)(F)F)c1)Nc1cccc(C(F)(F)F)c1,35.7*,-4.8,44.6,9.4,31.4,-9.3
O=C(c1ccc(Cl)c(S(=O)(=O)N2CCc3ccccc32)c1)N1CCN(c2ccccc2O)CC1,10.8,-7.4,60.6*,21.6,-2.5,-3.5
CC(C)CC1NC(=O)c2ccccc2-n2c1nc1ccc(F)cc1c2=O (stereo not drawn),1.4,-5.7,3.3,15.4,-18.6,-2.7
C=CCN(c1ccccc1)S(=O)(=O)c1cccc(C(=O)NCC(c2ccccc2OC)N2CCCC2)c1 (stereo not drawn),29.4,-25.8,-37.3,0.5,-38.1,-1.6
C=CCN(c1ccccc1OC)S(=O)(=O)c1cccc(C(=O)OCC(=O)c2c(N)n(C)c(=O)n(C)c2=O)c1,·,·,51.7*,8.6,·,-6.2
COc1cccc(C(C)(O)c2nc(-c3cccc(C(C)C)c3)cs2)c1 (stereo not drawn),·,·,25.2,-0.6,·,-6.2
COc1cc(Cn2c3ccc(NC(=S)NCc4ccc(C)cc4)cc3c(=O)n2C)ccc1F,·,·,27.7,5.4,·,-8.3
CCCCNc1c(-c2ccc(SC(C)CC)c(OC)c2)nc2ccc(C)cn12 (stereo not drawn),67.8*,44.4*,86.8*,9.1,41.8,-2.8
Cc1ccc(Nc2nc(NCc3ccco3)c3ccccc3n2)cc1,33.5,56.5*,-3.4,50.2*,47.3*,-10.8
C#CCOc1ccccc1C(=O)NNc1ccc([N+](=O)[O-])cc1[N+](=O)[O-],·,·,18.5,2.3,·,-7.4
CCCCCCCCN1C(=O)[C@@H](CC(=O)N2CCC(c3ccccc3)CC2)C[C@@]2(C(=O)OC)C1=C[C@H](C1CCCC1)O[C@@H]2C,·,·,-27.1,1.1,·,-4.9
Cc1ccccc1C(=O)c1cccn1CC(=O)NCC(C)c1ccccc1 (stereo not drawn),38.9*,-23.4,2.6,0.0,15.8,-8.3
Cc1nc2ccc([N+](=O)[O-])cc2[nH]1,16.9,-6.2,-6.6,3.6,-19.5,0.8
CC(C)=CCC12Oc3cc(O)ccc3C1(O)Oc1cc3c(c(O)c1C2=O)C=CC(C)(C)O3 (stereo not drawn),10.1,44.4*,·,·,-13.2,·
CCC(=O)N1CCC1(C)C(=O)Nc1cnc2ccccc2c1 (stereo not drawn),·,·,-12.5,1.9,·,-6.9
O=C(NCC1CC1(Cl)Cl)Nc1ccc(Cl)c(Cl)c1 (stereo not drawn),39.2,33.2*,26.3,2.2,1.6,-7.9
S=C(NCc1ccc2c(c1)OCO2)Nc1ccc2nsnc2c1,39.8,32.1,32.0,11.8,53.1*,-2.7
SMILES,OX1R antag-1,CHO parental Ca,TAAR1 antagonist,TAAR1 ag,OX1R antag-2,GalR3 antagonist
COc1cc(OC)c(C(=O)OCC(=O)c2ccc3c(c2)NC(=O)CO3)cc1OC,-1.4,-18.4,12.7,12.1,-4.0,1.4
COC(=O)C1=C(C)NC(=S)NC1c1cccc(OC)c1 (stereo not drawn),·,·,-13.1,0.1,·,-3.9
O=C(O)[C@H]1CC=C[C@H]2CCN(Cc3ccc(Cl)c(Cl)c3)C(=O)[C@@H]12,9.2,-16.3,-30.5,0.5,-33.5,-0.5
O=C(COC(=O)/C=C/c1ccc(Cl)cc1)NCc1cccs1,·,·,3.0,2.7,·,-6.0
O=C(c1ccc([N+](=O)[O-])o1)N1CCc2ccccc21,41.9*,-10.9,-4.0,0.5,-15.6,-8.0
Cc1ccc2nc(-c3ccc(F)cc3)c(Cc3ccsc3)n2c1,·,·,-3.7,0.0,·,-2.5
CC1CC(C)CN(C(=O)COC(=O)c2ccc3c(c2)C(=O)N(Cc2ccco2)C3=O)C1 (stereo not drawn),9.8,-9.4,20.9,1.9,4.6,-3.5
COc1ccc(C2=Nn3c([n+](C)c4ccccc43)SC2)cc1,41.8*,-17.8,11.8,1.7,-33.0,-3.0
Cc1ccc(NC(=O)N(Cc2ccco2)C(C)c2ccco2)cc1C (stereo not drawn),16.1,-14.8,-2.8,-1.1,-9.3,-2.6
CCCC[C@@]1(C2CCCC2)Cc2cc(OCC(=O)O)c(Cl)c(Cl)c2C1=O,43.0*,-16.7,-10.0,-1.5,-8.6,·
O=C(OCC(=O)N1CCCC1=O)c1ccc(Cl)cc1[N+](=O)[O-],57.9*,6.8,-3.1,1.5,-3.8,-4.3
Nc1cccc(C(=O)OCC(=O)Nc2cccc3c2C(=O)c2ccccc2C3=O)c1,16.8,-10.8,41.7,5.8,-7.6,0.1
Cc1[nH]c2ccccc2c1/C=N/Nc1ccc([N+](=O)[O-])cc1,17.1,56.8*,46.9,14.3,52.5*,-5.1
CNC(=O)c1ccsc1NC(=O)c1ccccc1,43.3*,-4.9,-17.3,5.2,-7.8,-2.7
COc1ccc(C(=O)N2CCC2(C)C(=O)O)cc1C(F)(F)F (stereo not drawn),·,·,-16.4,1.0,·,0.0
Cc1cc(C(=O)COC(=O)c2nn(C)c(=O)c3ccccc23)c(C)n1C,·,·,11.0,3.7,·,-1.1
O=C(CCCC(=O)NN=Cc1ccc(Cl)cc1Cl)NN=Cc1ccc(Cl)cc1Cl,·,·,-13.7,4.1,·,-5.6
Cc1cc(C)c2cc(C#N)c(N3CCCN(C(=O)c4cnccn4)CC3)nc2c1,50.8*,-11.1,-10.6,-3.9,-13.1,-2.6
CNc1ccc2ncc(-c3ccccc3NC(C)=O)n2n1,·,·,-20.4,9.2,·,-1.6
COc1ccc(CC(=O)NC(=S)Nc2ccc(S(=O)(=O)NC(C)(C)C)cc2)cc1,4.5,16.7,31.0,53.4*,23.0,1.0
CC1CCN(CCCNc2cc(NCCO)c([N+](=O)[O-])c3nonc23)CC1,37.7*,0.4,-3.8,0.9,-2.4,-10.6
